{"source": "ChEMBL document CHEMBL1140812", "about": "“Synthesis of genistein derivatives and determination of their protective effects against vascular endothelial cell damages caused by hydrogen peroxide” (Bioorg Med Chem Lett, 2008)", "note": "Calls of active or inactive are those of the source. No cut-off for these calls is given here."}
{"tested_on": "HUVE12", "test": "Protection against hydrogen peroxide-induced apoptosis in human HUVE12 cells", "format": "functional, cell-based", "procedure,_shortened": "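HUVE-12 cells in DMEM with 10% newborn calf serum at 37 °C, 5% CO2. Pretreated 30 min with compound (0.1, 1.0, 10.0 µM; also 0.1–10.0 µM series) or 0.02% DMSO vehicle, then 1 mM H2O2 for 24 h. Trypsinized, fixed in 70% ice-cold ethanol, stained with PI/RNase A 15 min at 37 °C; apoptosis by flow cytometry. Three independent experiments.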"}
{"smiles": "COc1ccc(-c2coc3cc(OC(F)F)cc(OC)c3c2=O)cc1", "Activity": "Active"}
{"tested_on": "HUVE12", "test": "Reversal of hydrogen peroxide-induced LDH activity in human HUVE12 cells", "format": "functional, cell-based", "procedure,_shortened": "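HUVE-12 cells pretreated 30 min with compound (0.1–10.0 µM) or 0.02% DMSO vehicle, then 1 mM H2O2 for 24 h at 37 °C. Medium sampled before harvest; LDH activity measured by colorimetric kit as a marker of cell injury. Average of three experiments.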"}
{"smiles": "COc1ccc(-c2coc3cc(OC(F)F)cc(OC)c3c2=O)cc1", "Activity": "Active"}
{"smiles": "CCCOc1ccc(-c2coc3cc(OC(F)F)cc(OCCC)c3c2=O)cc1", "Activity": "Active"}
{"smiles": "O=c1c(-c2ccc(OCc3ccccc3)cc2)coc2cc(OC(F)F)cc(OCc3ccccc3)c12", "Activity": "Active"}
{"smiles": "CCCCCCCCOc1ccc(-c2coc3cc(OC(F)F)cc(OCCCCCCCC)c3c2=O)cc1", "Activity": "Active"}
{"smiles": "O=c1c(-c2ccc(OC(F)F)cc2)coc2cc(OC(F)F)cc(O)c12", "Activity": "Active"}
{"smiles": "CCCCCCCCCOc1ccc(-c2coc3cc(OC(F)F)cc(OCCCCCCCCC)c3c2=O)cc1", "Activity": "Active"}
{"smiles": "O=c1c(-c2ccc(O)cc2)coc2cc(OC(F)F)cc(O)c12", "Activity": "Active"}
{"smiles": "CCCCCCCOc1ccc(-c2coc3cc(OC(F)F)cc(OCCCCCCC)c3c2=O)cc1", "Activity": "Active"}
{"smiles": "CC(C)C/C=C/Oc1ccc(-c2coc3cc(OC(F)F)cc(O/C=C/CC(C)C)c3c2=O)cc1", "Activity": "Active"}
{"smiles": "CCOc1ccc(-c2coc3cc(OC(F)F)cc(OCC)c3c2=O)cc1", "Activity": "Active"}
{"smiles": "O=c1c(-c2ccc(O)cc2)coc2cc(O)cc(O)c12", "Activity": "Active"}
